The source made the active and inactive calls. The rule behind the calls is not given here.
Columns and labels:
[1] = test system: SK-HEP1; assay: Antiproliferative activity against human SKHEP1 cells assessed as reduction in cell viability incubated for 72 hrs by CCK8 assay; assay type: functional, cell-based; details: SK-HEP1, 72 h
[2] = test system: Tyrosine-protein kinase ABL1 (Homo sapiens), P00519 [T315I]; assay: Inhibition of Abl T315I mutant (unknown origin) using Abltide as substrate at 5 uM incubated for 40 mins in presence of 10 uM ATP by kiase-Glo luminescence assay relative to control
[3] = molecular target: Poly [ADP-ribose] polymerase tankyrase-1 (Homo sapiens) (UniProt O95271); assay: Inhibition of TNKS1 (unknown origin) using biotin-NAD+, NAD+ and sIDNA as substrate at 5 uM incubated for 1 hr by ELISA relative to control
Chain of Poly [ADP-ribose] polymerase tankyrase-1 (Homo sapiens) (O95271 whole entry): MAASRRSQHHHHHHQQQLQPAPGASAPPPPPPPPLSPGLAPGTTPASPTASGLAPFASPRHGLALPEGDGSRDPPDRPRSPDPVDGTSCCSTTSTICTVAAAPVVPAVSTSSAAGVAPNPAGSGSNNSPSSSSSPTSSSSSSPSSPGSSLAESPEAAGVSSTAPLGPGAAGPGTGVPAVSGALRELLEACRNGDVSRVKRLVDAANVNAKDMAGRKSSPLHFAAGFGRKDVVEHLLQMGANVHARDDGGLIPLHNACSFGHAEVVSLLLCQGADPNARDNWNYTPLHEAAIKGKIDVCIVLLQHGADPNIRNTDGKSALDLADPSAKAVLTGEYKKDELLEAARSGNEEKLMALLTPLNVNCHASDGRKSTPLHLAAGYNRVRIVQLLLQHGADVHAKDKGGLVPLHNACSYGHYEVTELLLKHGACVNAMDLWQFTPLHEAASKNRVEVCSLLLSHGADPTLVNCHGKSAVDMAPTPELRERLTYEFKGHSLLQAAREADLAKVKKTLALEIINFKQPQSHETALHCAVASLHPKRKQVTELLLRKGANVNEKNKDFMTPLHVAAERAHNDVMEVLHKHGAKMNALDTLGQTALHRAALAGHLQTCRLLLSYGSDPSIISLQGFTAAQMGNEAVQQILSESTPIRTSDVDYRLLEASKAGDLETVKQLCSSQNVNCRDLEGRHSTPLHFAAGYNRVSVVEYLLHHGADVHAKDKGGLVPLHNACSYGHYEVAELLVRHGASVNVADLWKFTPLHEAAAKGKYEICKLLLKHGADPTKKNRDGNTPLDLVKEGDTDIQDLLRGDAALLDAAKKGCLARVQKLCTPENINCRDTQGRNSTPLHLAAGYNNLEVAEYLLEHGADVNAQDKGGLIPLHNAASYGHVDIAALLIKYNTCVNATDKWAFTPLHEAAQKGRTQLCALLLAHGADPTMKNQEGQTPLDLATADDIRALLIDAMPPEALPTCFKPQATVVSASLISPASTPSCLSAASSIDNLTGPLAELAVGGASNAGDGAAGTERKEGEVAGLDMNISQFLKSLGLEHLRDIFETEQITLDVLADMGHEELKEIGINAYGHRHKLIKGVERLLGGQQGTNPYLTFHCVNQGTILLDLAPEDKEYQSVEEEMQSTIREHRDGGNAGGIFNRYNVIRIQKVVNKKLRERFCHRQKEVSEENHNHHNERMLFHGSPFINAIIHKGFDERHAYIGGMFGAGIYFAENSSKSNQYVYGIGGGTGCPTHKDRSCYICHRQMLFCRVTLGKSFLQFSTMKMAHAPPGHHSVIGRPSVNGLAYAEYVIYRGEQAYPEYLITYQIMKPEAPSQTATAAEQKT

[4] = molecular target: Epidermal growth factor receptor (Homo sapiens) (UniProt P00533); assay: Inhibition of EGFR (unknown origin) using poly (Glu, Tyr) as substrate at 5 uM incubated for 40 mins in presence of 10 uM ATP by kiase-Glo luminescence assay relative to control
Chain of Epidermal growth factor receptor (Homo sapiens) (P00533 whole entry): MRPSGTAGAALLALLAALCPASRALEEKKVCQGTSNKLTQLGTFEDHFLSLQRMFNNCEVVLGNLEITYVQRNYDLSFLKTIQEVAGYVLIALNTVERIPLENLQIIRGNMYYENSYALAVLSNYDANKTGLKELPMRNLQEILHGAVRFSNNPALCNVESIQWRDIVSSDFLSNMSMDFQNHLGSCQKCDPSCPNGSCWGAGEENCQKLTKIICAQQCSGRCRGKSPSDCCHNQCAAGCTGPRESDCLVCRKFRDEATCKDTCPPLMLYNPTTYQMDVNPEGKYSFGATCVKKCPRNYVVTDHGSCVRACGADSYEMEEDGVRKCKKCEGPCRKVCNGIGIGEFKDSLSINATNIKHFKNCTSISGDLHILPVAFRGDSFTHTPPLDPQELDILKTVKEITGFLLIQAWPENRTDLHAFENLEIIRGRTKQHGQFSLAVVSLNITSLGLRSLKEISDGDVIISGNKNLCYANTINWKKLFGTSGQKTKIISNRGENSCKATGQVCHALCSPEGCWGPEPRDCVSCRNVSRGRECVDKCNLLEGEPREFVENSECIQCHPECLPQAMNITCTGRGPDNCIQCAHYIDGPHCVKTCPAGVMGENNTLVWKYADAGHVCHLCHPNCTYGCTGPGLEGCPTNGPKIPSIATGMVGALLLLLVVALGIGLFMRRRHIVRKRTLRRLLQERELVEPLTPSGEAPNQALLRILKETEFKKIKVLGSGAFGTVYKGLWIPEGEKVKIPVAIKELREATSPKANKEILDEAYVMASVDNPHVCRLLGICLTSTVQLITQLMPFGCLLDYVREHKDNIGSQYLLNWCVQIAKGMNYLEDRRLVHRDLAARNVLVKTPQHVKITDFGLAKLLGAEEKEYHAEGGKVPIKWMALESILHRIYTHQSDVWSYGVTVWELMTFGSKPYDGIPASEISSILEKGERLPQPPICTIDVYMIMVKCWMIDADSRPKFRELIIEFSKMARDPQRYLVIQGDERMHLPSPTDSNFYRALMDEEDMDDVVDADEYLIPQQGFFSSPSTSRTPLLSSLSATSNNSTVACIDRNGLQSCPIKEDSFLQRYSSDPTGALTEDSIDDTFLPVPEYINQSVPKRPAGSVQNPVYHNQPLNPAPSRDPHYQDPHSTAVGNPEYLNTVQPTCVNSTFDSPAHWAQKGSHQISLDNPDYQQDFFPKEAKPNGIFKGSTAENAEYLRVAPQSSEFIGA

[5] = Toxicity in mouse xenografted with human HCT116 cells assessed as reduction in body weight at 4 mg/kg, ip bid for 21 days administration starting from 10 days after tumor cell implantation measured every 2 or 4 days till the end of the treatment period; assay type: organism-based; details: in vivo
In short: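 Nude mice bearing HCT116 xenografts were given intraperitoneal doses on 21 consecutive days, with n = 6 per group including an untreated control group. Body weight was recorded to assess toxicity. Data are mean ± SEM, compared with the control group by Student's t test.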

[6] = test system: HCT-116; assay: Induction of apoptosis in human HCT116 cells at 0.04 uM incubated for 24 hrs by annexin V-FITC and propidium iodide staining based flow cytometry (reference value: 0.86 %); assay type: functional
[7] = molecular target: Histone deacetylase 3/Nuclear receptor corepressor 2 (HDAC3/NCoR2) (Homo sapiens) (UniProt O15379+Q9Y618); assay: Inhibition of C-terminal His-tagged recombinant human HDAC3 (1 to 428 residues)/N-terminal GST-tagged recombinat human NCoR2 (395 to 489 residues) co-expressed in baculovirus infected Sf9 cells using histone peptide 3 as substrate at 5 uM incubated for 30 mins by fluorescence analysis
[8] = molecular target: Histone-lysine N-methyltransferase EHMT2 (Homo sapiens) (UniProt Q96KQ7); assay: Inhibition of N-terminal GST-tagged recombinant human G9a (785 to 1210 residues) expressed in Escherichia coli cells using biotinylated histone H3 peptide as substrate at 5 uM incubated for 90 mins in presence of 1 uM SAM by AlphaScreen assay relative to control
Chain of Histone-lysine N-methyltransferase EHMT2 (Homo sapiens) (Q96KQ7 whole entry, the tested form may be a part): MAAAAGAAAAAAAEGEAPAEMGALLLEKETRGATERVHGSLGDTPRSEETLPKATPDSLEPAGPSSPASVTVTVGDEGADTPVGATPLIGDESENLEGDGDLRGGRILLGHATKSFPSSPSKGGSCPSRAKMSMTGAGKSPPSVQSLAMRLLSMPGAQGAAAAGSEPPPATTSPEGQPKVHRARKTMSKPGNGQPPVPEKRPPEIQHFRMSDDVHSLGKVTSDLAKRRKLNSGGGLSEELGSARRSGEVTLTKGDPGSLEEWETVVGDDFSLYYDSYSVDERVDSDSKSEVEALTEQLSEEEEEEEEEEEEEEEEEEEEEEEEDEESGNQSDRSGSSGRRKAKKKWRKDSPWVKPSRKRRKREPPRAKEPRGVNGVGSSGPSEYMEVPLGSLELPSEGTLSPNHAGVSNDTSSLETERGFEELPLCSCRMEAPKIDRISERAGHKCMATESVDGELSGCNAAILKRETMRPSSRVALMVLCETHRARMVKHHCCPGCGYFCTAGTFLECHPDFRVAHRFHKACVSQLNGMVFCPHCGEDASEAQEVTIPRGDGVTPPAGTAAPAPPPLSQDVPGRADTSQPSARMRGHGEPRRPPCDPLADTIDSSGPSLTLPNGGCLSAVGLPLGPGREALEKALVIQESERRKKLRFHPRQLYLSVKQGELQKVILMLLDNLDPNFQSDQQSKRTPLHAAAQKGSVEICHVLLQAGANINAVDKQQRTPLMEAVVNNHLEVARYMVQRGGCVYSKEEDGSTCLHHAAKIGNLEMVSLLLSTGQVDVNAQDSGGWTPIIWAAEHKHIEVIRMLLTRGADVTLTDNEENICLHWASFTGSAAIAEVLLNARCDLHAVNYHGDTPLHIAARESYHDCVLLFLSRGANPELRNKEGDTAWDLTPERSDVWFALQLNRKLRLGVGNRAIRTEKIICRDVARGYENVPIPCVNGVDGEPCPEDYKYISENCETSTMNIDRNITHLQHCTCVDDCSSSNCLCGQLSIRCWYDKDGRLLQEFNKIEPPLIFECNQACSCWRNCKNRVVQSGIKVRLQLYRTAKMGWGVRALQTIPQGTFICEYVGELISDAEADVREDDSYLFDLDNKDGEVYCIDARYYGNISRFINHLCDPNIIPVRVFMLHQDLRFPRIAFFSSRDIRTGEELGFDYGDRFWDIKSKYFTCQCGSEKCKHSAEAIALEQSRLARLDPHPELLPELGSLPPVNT

[9] = molecular target: T1, DNA topoisomerase 1 (Escherichia coli (strain K12)) (UniProt P06612); assay: Inhibition of Escherichia coli Top1 assessed as decrease in relaxation of supercoiled pBR322 plasmid DNA at 100 uM using supercoiled pBR322 plasmid DNA as substrate incubated for 15 mins by agarose gel electrophoresis analysis
T1 sequence (whole entry): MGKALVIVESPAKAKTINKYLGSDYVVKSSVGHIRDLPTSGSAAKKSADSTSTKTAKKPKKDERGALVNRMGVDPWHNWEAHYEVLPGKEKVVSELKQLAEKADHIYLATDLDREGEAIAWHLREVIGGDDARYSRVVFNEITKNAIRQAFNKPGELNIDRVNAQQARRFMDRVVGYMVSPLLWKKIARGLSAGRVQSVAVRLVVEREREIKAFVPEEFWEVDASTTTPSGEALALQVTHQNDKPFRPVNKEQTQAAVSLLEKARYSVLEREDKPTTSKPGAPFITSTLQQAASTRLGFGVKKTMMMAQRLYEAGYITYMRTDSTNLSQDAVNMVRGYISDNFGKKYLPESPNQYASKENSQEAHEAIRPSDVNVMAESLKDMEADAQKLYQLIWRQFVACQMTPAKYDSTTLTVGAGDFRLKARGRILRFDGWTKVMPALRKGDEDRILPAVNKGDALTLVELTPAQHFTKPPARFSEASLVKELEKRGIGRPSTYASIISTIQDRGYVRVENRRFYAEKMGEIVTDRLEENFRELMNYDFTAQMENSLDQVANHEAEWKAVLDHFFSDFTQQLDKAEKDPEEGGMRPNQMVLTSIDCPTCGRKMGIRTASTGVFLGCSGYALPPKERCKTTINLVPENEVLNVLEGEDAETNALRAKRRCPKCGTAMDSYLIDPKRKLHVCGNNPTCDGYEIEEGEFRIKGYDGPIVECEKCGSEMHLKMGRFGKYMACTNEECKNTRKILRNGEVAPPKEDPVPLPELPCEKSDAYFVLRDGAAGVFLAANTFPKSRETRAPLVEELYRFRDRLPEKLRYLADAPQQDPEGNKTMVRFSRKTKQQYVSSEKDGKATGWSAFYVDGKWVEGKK

[10] = molecular target: Focal adhesion kinase 1 (Homo sapiens) (UniProt Q05397); assay: Inhibition of FAK (unknown origin) using poly (Glu, Tyr) as substrate at 5 uM incubated for 40 mins in presence of 10 uM ATP by kiase-Glo luminescence assay relative to control
Chain of Focal adhesion kinase 1 (Homo sapiens) (Q05397 2-1052 limits assumed): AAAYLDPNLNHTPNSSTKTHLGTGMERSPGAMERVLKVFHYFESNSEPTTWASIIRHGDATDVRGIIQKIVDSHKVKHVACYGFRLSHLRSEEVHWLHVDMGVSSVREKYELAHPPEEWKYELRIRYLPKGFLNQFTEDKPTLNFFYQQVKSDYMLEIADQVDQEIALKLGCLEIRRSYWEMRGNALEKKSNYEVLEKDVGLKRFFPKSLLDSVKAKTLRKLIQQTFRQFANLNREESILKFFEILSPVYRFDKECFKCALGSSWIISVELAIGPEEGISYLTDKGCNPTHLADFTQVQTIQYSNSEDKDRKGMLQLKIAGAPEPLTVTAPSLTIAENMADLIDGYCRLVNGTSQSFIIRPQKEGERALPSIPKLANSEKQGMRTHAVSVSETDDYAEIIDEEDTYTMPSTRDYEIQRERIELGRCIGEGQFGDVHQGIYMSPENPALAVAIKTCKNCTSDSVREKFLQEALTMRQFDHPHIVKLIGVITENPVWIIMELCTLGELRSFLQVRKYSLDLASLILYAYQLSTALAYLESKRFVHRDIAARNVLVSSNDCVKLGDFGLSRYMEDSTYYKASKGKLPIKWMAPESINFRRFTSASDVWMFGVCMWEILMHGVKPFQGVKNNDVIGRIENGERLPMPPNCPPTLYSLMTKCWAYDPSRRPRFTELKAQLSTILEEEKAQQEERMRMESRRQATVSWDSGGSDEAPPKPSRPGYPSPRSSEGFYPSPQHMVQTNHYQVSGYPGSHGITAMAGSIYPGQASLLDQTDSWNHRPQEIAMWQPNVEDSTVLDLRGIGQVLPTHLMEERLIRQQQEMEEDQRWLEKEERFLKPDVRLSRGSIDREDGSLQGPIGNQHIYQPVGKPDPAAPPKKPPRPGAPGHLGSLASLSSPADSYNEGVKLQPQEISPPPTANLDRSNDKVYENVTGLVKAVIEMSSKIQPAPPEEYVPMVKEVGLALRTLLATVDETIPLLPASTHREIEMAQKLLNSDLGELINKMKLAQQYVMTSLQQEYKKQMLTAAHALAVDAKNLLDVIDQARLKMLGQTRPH

[11] = molecular target: Protein arginine N-methyltransferase 1 (Homo sapiens) (UniProt Q99873); assay: Inhibition of PRMT1 (unknown origin) using plate-coated histone as substrate at 5 uM incubated for 90 mins in presence of 0.5 uM SAM by AlphaScreen assay relative to control
[12] = molecular target: CDK9/cyclin T1 (Homo sapiens) (UniProt O60563+P50750); assay: Inhibition of CDK9/Cyclin T1 (unknown origin) using PDKtide as substrate at 5 uM incubated for 40 mins in presence of 10 uM ATP by kinase-Glo luminescence assay relative to control; assay type: protein-complex assay
[13] = test system: K562; assay: Antiproliferative activity against human K562 cells assessed as reduction in cell viability incubated for 72 hrs by CCK8 assay; assay type: functional, cell-based; details: K562, 72 h
[14] = test system: HCT-116; assay: Cell cycle arrest in human HCT116 cells assessed as accumulation in G1 phase at 36 nM incubated for 24 hrs by propidium iodide staining based flow cytometry (reference value: 45.18 %); assay type: functional
[15] = molecular target: Protein mono-ADP-ribosyltransferase PARP15 (Homo sapiens) (UniProt Q460N3); assay: Inhibition of PARP15 (unknown origin) using biotin-NAD+, NAD+ and sIDNA as substrate at 5 uM incubated for 1 hr by ELISA relative to control

COc1ccc2c(c1)cc1n2CCN2C(=O)c3cc(F)ccc3N(C)C12 (stereo not given)
IC50 [1]: 1300 nM | inhibition [2]: < 20% | inhibition [3]: < 20% | inhibition [4]: < 20% | Activity [5]: Non-Toxic | Activity [6]: 32.52% | inhibition [7]: < 20% | inhibition [8]: < 20% | inhibition [9]: Active | inhibition [10]: < 20% | inhibition [11]: < 20% | inhibition [12]: < 20% | IC50 [13]: < 3 nM | Activity [14]: 1.02% | inhibition [15]: < 20%

Reference: ChEMBL document CHEMBL4376872, “Scaffold Hopping of Natural Product Evodiamine: Discovery of a Novel Antitumor Scaffold with Excellent Potency against Colon Cancer” (J Med Chem, 2020)
